Columns and labels:
DLD-1 = assay: Antiproliferative activity against human DLD1 cells after 72 hrs by MTT assay; type: functional; conditions: DLD-1, 72 h
Outline: (§1)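 Cells cultured at 37 °C, 5% CO₂ in medium with 10% FBS and penicillin/streptomycin, used within 12-20 passages. Seeded at 2.5×10^3 cells/well for 24 h, then compound added from DMSO stocks at 200-fold final concentration (final DMSO 0.5% v/v). After 72 h, 0.5 mg/mL MTT for 3 h, formazan dissolved in DMSO, A570 read. IC50 from sigmoidal fit; three independent determinations.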

BJ [1] = assay: Antiproliferative activity against human BJ cells assessed as reduction in cell viability at 5 uM incubated for 2 days followed by compound washout measured after 11 days by cell counting method; type: cell-based; conditions: 48 h
Outline: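 Normal BJ fibroblasts synchronized in G1 by 2-day serum starvation (0.1% FBS), released into 10% FBS medium and exposed to 5 μM for 2, 4 or 11 days. After 2 or 4 days drug removed and growth continued in fresh medium up to 11 days. Total cell numbers by automated counter; mean ± S.D., n>6.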

NUGC-3 = assay: Antiproliferative activity against human NUGC3 cells after 72 hrs by MTT assay; type: functional; conditions: NUGC-3, 72 h; outline: as §1
[2] = Antiproliferative activity against human NCC19 cells after 72 hrs by MTT assay; type: functional; outline: as §1
HCT-15 = assay: Antiproliferative activity against human HCT15 cells after 72 hrs by MTT assay; type: functional; conditions: HCT-15, 72 h; outline: as §1
BJ [3] = assay: Induction of apoptosis in human BJ cells assessed as activation of caspase-3/7 up to 5 uM after 48 hrs by caspase-Glo 3/7 luminescent assay; type: cell-based
Outline: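 Normal and transformed BJ cells treated 48 h across a concentration series. Caspase-3/7 activity by Caspase-Glo 3/7 luminescence, normalized to viable cell number from MTT. Mean ± S.D., n=3; two-tailed unpaired t tests.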

SMILES: N#C/C(=C\c1cccc2cnccc12)c1c[nH]c2ccccc12
- GI50 (DLD-1): 1200 nM
- Activity (BJ [1]): Non-Toxic
- GI50 (NUGC-3): 1000 nM
- GI50 [2]: 4600 nM
- GI50 (HCT-15): 500 nM
- Activity (BJ [3]): Non-Toxic
